From article PMC4772774 (Journal of medicinal chemistry, 2015)
pEC50, pKi: −log10 of the molar value. Read-outs that look alike come from different tables or passages of the source.

Columns and labels:
δ-opioid receptor (DOR) [1] = biological target: T1, δ-opioid receptor (DOR) (Rattus norvegicus, UniProt P33533); assay: Agonist stimulation of [35S]GTPγS binding, C6-DOR membranes; format: biochemical; conditions: dns: does not stimulate; for EC50 DOR: [35S]GTPγS binding, mean (S.E.M.), n=3; for % stimulation DOR: percent maximal stimulation relative to DPDPE at 10 µM
Method in brief: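 C6 rat glioma cells stably expressing rat DOR; membranes (10–20 µg protein) incubated 1 h at 25°C in 50 mM Tris-HCl, 100 mM NaCl, 5 mM MgCl2, pH 7.4, with 0.1 nM [35S]GTPγS, 30 µM GDP and varying test compound.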

κ-opioid receptor (KOR) [2] = biological target: T2, κ-opioid receptor (KOR) (Homo sapiens, UniProt P41145); assay: Agonist stimulation of [35S]GTPγS binding, CHO-KOR membranes; format: biochemical; conditions: for EC50 KOR: [35S]GTPγS binding, mean (S.E.M.), n=3 (footnote d: n=2), dns: does not stimulate
DOR = DOR (Rattus norvegicus, UniProt P33533); assay: Antagonism of the DOR agonist DPDPE; format: biochemical
Plasma stability testing = format: in vitro ADME; conditions: in plasma after 30 min
C57BL/6 mice = assay: Mouse warm water tail withdrawal; format: in vivo; conditions: 10 mg/kg ip
µ-opioid receptor (MOR) [3] = biological target: T3, µ-opioid receptor (MOR) (Rattus norvegicus, UniProt P33535); conditions: relative to DAMGO at 10 µM; previously published, ref [1]; cited from earlier work
κ-opioid receptor (KOR) [4] = biological target: T2, κ-opioid receptor (KOR); conditions: [35S]GTPγS binding; dns: does not stimulate; previously published, ref [1]; cited from earlier work
δ-opioid receptor (DOR) [5] = biological target: T1, δ-opioid receptor (DOR); conditions: [35S]GTPγS binding; dns: does not stimulate; previously published, ref [1]; cited from earlier work
µ-opioid receptor (MOR) [6] = biological target: T3, µ-opioid receptor (MOR); assay: Agonist stimulation of [35S]GTPγS binding, C6-MOR membranes; format: biochemical; conditions: dns: does not stimulate
Method in brief: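 C6 rat glioma cells stably expressing rat MOR were grown in DMEM/10% FBS. Membranes (10–20 µg protein) were incubated 1 h at 25 °C in 50 mM Tris-HCl, 100 mM NaCl, 5 mM MgCl2, pH 7.4, with 0.1 nM [35S]GTPγS, 30 µM GDP and varying compound concentrations. Samples were GF/C-filtered and scintillation-counted. Stimulation was expressed relative to 10 µM DAMGO.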

µ-opioid receptor (MOR) [7] = biological target: T3, µ-opioid receptor (MOR); assay: [3H]diprenorphine competitive displacement binding, C6-MOR membranes

T1 sequence (P33533 whole entry): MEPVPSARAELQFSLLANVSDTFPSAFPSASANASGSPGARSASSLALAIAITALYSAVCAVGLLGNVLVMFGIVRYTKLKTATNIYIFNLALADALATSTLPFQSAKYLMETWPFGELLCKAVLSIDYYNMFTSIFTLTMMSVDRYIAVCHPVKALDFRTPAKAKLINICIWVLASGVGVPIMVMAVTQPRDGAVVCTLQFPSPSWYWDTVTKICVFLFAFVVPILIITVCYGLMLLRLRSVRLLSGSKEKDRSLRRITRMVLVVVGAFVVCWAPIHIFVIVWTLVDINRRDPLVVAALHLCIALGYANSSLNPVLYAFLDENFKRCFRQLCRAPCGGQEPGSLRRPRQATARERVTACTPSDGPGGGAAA
T2 sequence (P41145 whole entry): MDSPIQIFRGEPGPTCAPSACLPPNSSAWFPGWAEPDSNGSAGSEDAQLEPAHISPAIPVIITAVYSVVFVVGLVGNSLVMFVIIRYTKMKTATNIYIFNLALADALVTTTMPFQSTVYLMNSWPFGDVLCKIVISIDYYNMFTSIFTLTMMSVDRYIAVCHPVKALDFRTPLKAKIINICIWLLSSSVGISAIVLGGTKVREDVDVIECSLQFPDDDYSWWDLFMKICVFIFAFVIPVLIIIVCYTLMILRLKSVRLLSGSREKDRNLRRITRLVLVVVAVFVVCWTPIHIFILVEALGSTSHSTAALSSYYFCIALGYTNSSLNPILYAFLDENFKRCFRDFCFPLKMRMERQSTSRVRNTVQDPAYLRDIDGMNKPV
T3 sequence (P33535 whole entry): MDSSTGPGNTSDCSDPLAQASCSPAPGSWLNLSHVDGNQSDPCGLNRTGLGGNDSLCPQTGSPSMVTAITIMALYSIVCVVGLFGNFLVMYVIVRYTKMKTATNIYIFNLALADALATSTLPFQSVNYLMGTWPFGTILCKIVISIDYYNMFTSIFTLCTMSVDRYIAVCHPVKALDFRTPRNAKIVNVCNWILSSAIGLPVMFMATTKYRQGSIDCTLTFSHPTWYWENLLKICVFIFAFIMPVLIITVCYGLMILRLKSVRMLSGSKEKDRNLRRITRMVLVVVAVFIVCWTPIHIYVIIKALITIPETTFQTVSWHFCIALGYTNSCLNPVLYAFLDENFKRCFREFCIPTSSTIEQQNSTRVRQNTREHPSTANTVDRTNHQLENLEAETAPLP
Sequence of DOR (P33533 whole entry): as the sequence (P33533 whole entry) above

CC(=O)N1CC[C@@H](NC(=O)[C@@H](N)Cc2c(C)cc(O)cc2C)c2cc(CC3CCc4ccccc43)ccc21 (mixture of isomers) [14g, (S)-N-((R)-1-Acetyl-6-(((R/S)-2,3-dihydro-1H–inden-1-yl)methyl)-1,2,3,4-tetrahydroquinolin-4-yl)-2-amino-3-(4-hydroxy-2,6-dimethylphenyl)propanamide]
EC50 DOR (δ-opioid receptor (DOR) [1]): dns | % stimulation DOR (δ-opioid receptor (DOR) [1]): dns | pEC50 (κ-opioid receptor (KOR) [2]): < 6.00

Cc1cc(O)cc(C)c1C[C@H](N)C(=O)N[C@@H]1CCNc2ccc(CC3CCc4ccccc43)cc21 (mixture of isomers) [14h, (S)-2-Amino-N-((R)-6-(((R/S)-2,3-dihydro-1H–inden-1-yl)methyl)-1,2,3,4-tetrahydroquinolin-4-yl)-3-(4-hydroxy-2,6-dimethylphenyl)propanamide]
EC50 DOR (δ-opioid receptor (DOR) [1]): dns | % stimulation DOR (δ-opioid receptor (DOR) [1]): dns

CC(=O)N1CC[C@@H](NC(=O)[C@@H](N)Cc2c(C)cc(O)cc2C)c2cc(Cc3ccc4ccccc4c3)ccc21 [14a, (S)-N-((R)-1-Acetyl-6-(naphthalen-2-ylmethyl)-1,2,3,4-tetrahydroquinolin-4-yl)-2-amino-3-(4-hydroxy-2,6-dimethylphenyl)propanamide]
Kb (DOR): 1.98 nM | plasma stability (Plasma stability testing): fully stable | EC50 DOR (δ-opioid receptor (DOR) [1]): dns | % stimulation DOR (δ-opioid receptor (DOR) [1]): dns | EC50 KOR (κ-opioid receptor (KOR) [2]): dns ^d | duration of maximal antinociception (C57BL/6 mice; mouse WWTW time course): approximately 200 min | duration of action compared to 14i (C57BL/6 mice; mouse WWTW, relative to original lead 14i): greater than 3 times

Cc1cc(O)cc(C)c1C[C@H](N)C(=O)N[C@@H]1CCNc2ccc(CC3CCCCC3)cc21 [14b, (S)-2-Amino-N-((R)-6-(cyclohexylmethyl)-1,2,3,4-tetrahydroquinolin-4-yl)-3-(4-hydroxy-2,6-dimethylphenyl)propanamide]
EC50 DOR (δ-opioid receptor (DOR) [1]): dns | % stimulation DOR (δ-opioid receptor (DOR) [1]): dns

CC(=O)N1CC[C@@H](NC(=O)[C@@H](N)Cc2c(C)cc(O)cc2C)c2cc(CC3CCCCC3)ccc21 [14c, (S)-N-((R)-1-Acetyl-6-(cyclohexylmethyl)-1,2,3,4-tetrahydroquinolin-4-yl)-2-amino-3-(4-hydroxy-2,6-dimethylphenyl)propanamide]
% stimulation DOR (δ-opioid receptor (DOR) [1]): 26 (5) %

CC(=O)N1CC[C@@H](NC(=O)[C@@H](N)Cc2c(C)cc(O)cc2C)c2cc(Cc3cccc4ccccc34)ccc21 [14d, (S)-N-((R)-1-Acetyl-6-(naphthalen-1-ylmethyl)-1,2,3,4-tetrahydroquinolin-4-yl)-2-amino-3-(4-hydroxy-2,6-dimethylphenyl)propanamide]
Kb (DOR): 27.5 nM | plasma stability (Plasma stability testing): fully stable | EC50 DOR (δ-opioid receptor (DOR) [1]): dns | % stimulation DOR (δ-opioid receptor (DOR) [1]): dns | EC50 KOR (κ-opioid receptor (KOR) [2]): dns ^d

CC(=O)N1CC[C@@H](NC(=O)[C@@H](N)Cc2c(C)cc(O)cc2C)c2cc(Cc3ccccc3)ccc21 [14e, (S)-N-((R)-1-Acetyl-6-benzyl-1,2,3,4-tetrahydroquinolin-4-yl)-2-amino-3-(4-hydroxy-2,6-dimethylphenyl)propanamide]
% stimulation DOR (δ-opioid receptor (DOR) [1]): 26 (3) %

CC(=O)N1CC[C@@H](NC(=O)[C@@H](N)Cc2c(C)cc(O)cc2C)c2cc(CC3Cc4ccccc4C3)ccc21 [14f, (S)-N-((R)-1-Acetyl-6-((2,3-dihydro-1H–inden-2-yl)methyl)-1,2,3,4-tetrahydroquinolin-4-yl)-2-amino-3-(4-hydroxy-2,6-dimethylphenyl)propanamide]
EC50 DOR (δ-opioid receptor (DOR) [1]): dns | % stimulation DOR (δ-opioid receptor (DOR) [1]): dns

Cc1cc(O)cc(C)c1C[C@H](N)C(=O)N[C@@H]1CCNc2ccc(Cc3ccc4ccccc4c3)cc21 [14j, (S)-2-Amino-3-(4-hydroxy-2,6-dimethylphenyl)-N-((R)-6-(naphthalen-2-ylmethyl)-1,2,3,4-tetrahydroquinolin-4-yl)propanamide]
% stimulation MOR (µ-opioid receptor (MOR) [3]): 96 (3) % | EC50 KOR (κ-opioid receptor (KOR) [4]): dns | EC50 DOR (δ-opioid receptor (DOR) [5]): dns

Cc1cc(O)cc(C)c1C[C@H](N)C(=O)N[C@@H]1CCNc2ccc(Cc3cccc4ccccc34)cc21 [14k, (S)-2-Amino-3-(4-hydroxy-2,6-dimethylphenyl)-N-((R)-6-(naphthalen-1-ylmethyl)-1,2,3,4-tetrahydroquinolin-4-yl)propanamide]
% stimulation MOR (µ-opioid receptor (MOR) [3]): 93 (5) % | EC50 KOR (κ-opioid receptor (KOR) [4]): dns

Cc1cc(O)cc(C)c1C[C@H](N)C(=O)N[C@@H]1CCNc2ccc(CC3Cc4ccccc4C3)cc21 [14l, (S)-2-Amino-N-((R)-6-((2,3-dihydro-1H–inden-2-yl)methyl)-1,2,3,4-tetrahydroquinolin-4-yl)-3-(4-hydroxy-2,6-dimethylphenyl)propanamide]
% stimulation MOR (µ-opioid receptor (MOR) [3]): 86 (1) %

Cc1cc(O)cc(C)c1C[C@H](N)C(=O)N[C@@H]1CCCc2ccc(Cc3ccccc3)cc21 [14m, (S)-2-Amino-N-((R)-7-benzyl-1,2,3,4-tetrahydronaphthalen-1-yl)-3-(4-hydroxy-2,6-dimethylphenyl) propanamide]
EC50 DOR (δ-opioid receptor (DOR) [1]): dns | % stimulation DOR (δ-opioid receptor (DOR) [1]): dns | EC50 KOR (κ-opioid receptor (KOR) [2]): dns

Cc1cc(O)cc(C)c1C[C@H](N)C(=O)N[C@@H]1CCCc2ccc(CC3CCCCC3)cc21 [14n, (S)-2-Amino-N-((R)-7-(cyclohexylmethyl)-1,2,3,4-tetrahydronaphthalen-1-yl)-3-(4-hydroxy-2,6-dimethylphenyl)propanamide]
EC50 MOR (µ-opioid receptor (MOR) [6]; [35S]GTPγS binding, mean (S.E.M.), n=3): dns | % stimulation MOR (µ-opioid receptor (MOR) [6]; percent maximal stimulation relative to DAMGO at 10 µM): dns | pKi (µ-opioid receptor (MOR) [7]): 9.92 | EC50 DOR (δ-opioid receptor (DOR) [1]): dns | % stimulation DOR (δ-opioid receptor (DOR) [1]): dns

Cc1cc(O)cc(C)c1C[C@H](N)C(=O)N[C@@H]1CCCc2ccc(Cc3ccc4ccccc4c3)cc21 [14o, (S)-2-Amino-3-(4-hydroxy-2,6-dimethylphenyl)-N-((R)-7-(naphthalen-2-ylmethyl)-1,2,3,4-tetrahydronaphthalen-1-yl)propanamide]
EC50 DOR (δ-opioid receptor (DOR) [1]): dns | % stimulation DOR (δ-opioid receptor (DOR) [1]): dns | EC50 KOR (κ-opioid receptor (KOR) [2]): dns

Cc1cc(O)cc(C)c1C[C@H](N)C(=O)N[C@@H]1CCCc2ccc(Cc3cccc4ccccc34)cc21 [14p, (S)-2-Amino-3-(4-hydroxy-2,6-dimethylphenyl)-N-((R)-7-(naphthalen-1-ylmethyl)-1,2,3,4-tetrahydronaphthalen-1-yl)propanamide]
EC50 DOR (δ-opioid receptor (DOR) [1]): dns | % stimulation DOR (δ-opioid receptor (DOR) [1]): dns | EC50 KOR (κ-opioid receptor (KOR) [2]): dns ^d
